According to ChEMBL document CHEMBL1124476, “1-(2-aminoethyl)-6-aryl-4H- [1,2,4]triazolo[4,3-a][1,4]benzodiazepines with diuretic and natriuretic activity” (J Med Chem, 1989):

Tests used:
[1] = Diuretic activity at 40 mg/kg (screening dose-55.2 umol/kg) in […] in a one stage experiment; T/C = urine vol of treated rats / urine vol of control rats; assay type: functional
In short: (§1)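 40 mg/kg given by gavage in 25 mL/kg 0.9% saline with 0.5% (carboxymethyl)cellulose. Four rats per agent, two per metabolism cage; 20 controls; 5 h urine. T/C = treated/control urine volume. Stage-1 T/C of 1.66 or more leads to stage 2; product T/C1·T/C2 of 3.34 or more counts as active.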

[2] = Diuretic activity at 40 mg/kg (screening dose-55.2 umol/kg) in […] in a two stage experiment; T/C1.2 = urine vol of treated rats / urine vol of control rats; assay type: functional; in short: as §1
Rattus norvegicus [3] = assay: Mean excretion of chloride in conscious rats at a dose of 1.0 mg/kg given orally; assay type: ADME, organism-based; parameters: dose 1 mg/kg, route oral; conditions: in vivo, po
In short: (§2)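 Secondary dose-response in male Sprague-Dawley rats (~160 g), fasted and hydrated as in the primary screen. Oral gavage at 0.3-100 mg/kg in 25 mL/kg saline/0.5% CMC, three cages of two rats per dose. Urine collected 5 h; Na, K, Cl, HCO3 measured. Values are mean excretion (mequiv), compared with controls at P < 0.05.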

Rattus norvegicus [4] = organism: Rattus norvegicus; assay: […]; assay type: ADME, organism-based, Urine; parameters: dose 0.3 mg/kg, route oral; conditions: in vivo, po, 0.3 mg/kg
In short: (§3)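 Dose-response test in male Sprague-Dawley rats of about 160 g, fasted 24 h, with water withheld 1½ h before and during the test. Each rat got a single gavage of 25 mL/kg 0.9% saline with 0.5% carboxymethylcellulose carrying the agent (0.3–100 mg/kg range). Rats were housed two per metabolism cage, and urine was collected for 5 h. Mean urine volume (mL) was compared with controls (P < 0.05).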

[5] = Diuretic activity at 40 mg/kg (screening dose-90.5 uM/Kg) in […] in a two stage experiment; T/C1.2 = urine vol of treated rats / urine vol of control rats; assay type: functional; in short: as §1
Rattus norvegicus [6] = organism: Rattus norvegicus; assay: […]; assay type: ADME, organism-based, Urine; parameters: dose 30 mg/kg, route oral; conditions: in vivo, po, 30 mg/kg
In short: (§4)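 Male Sprague-Dawley rats, about 160 g, fasted 24 h and water withheld 1 1/2 h beforehand; food and water withheld during the test. Dosing by gavage with 25 mL/kg 0.9% saline containing 0.5% (carboxymethyl)cellulose, agent dissolved or suspended. Three cages of two rats each per dose, held in metabolism cages. Urine collected over 5 h. Volume given in mL, Na+ in mequiv. Significance versus control at P < 0.05.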

Rattus norvegicus [7] = assay: Mean excretion of potassium in conscious rats at a dose of 10 mg/kg given orally; assay type: ADME, organism-based; parameters: dose 10 mg/kg, route oral; conditions: in vivo, po; in short: as §2
Rattus norvegicus [8] = assay: Mean excretion of potassium in conscious rats at a dose of 30 mg/kg given orally; assay type: ADME, organism-based; parameters: dose 30 mg/kg, route oral; conditions: in vivo, po; in short: as §2
Rattus norvegicus [9] = assay: Mean excretion of sodium in conscious rats at a dose of 10 mg/kg given orally; assay type: ADME, organism-based; parameters: dose 10 mg/kg, route oral; conditions: in vivo, po; in short: as §4
Rattus norvegicus [10] = assay: Mean excretion of sodium in conscious rats at a dose of 3.0 mg/kg given orally; assay type: ADME, organism-based; parameters: dose 3 mg/kg, route oral; conditions: in vivo, po; in short: as §4
Rattus norvegicus [11] = organism: Rattus norvegicus; assay: […]; assay type: ADME, organism-based, Urine; parameters: dose 100 mg/kg, route oral; conditions: in vivo, po, 100 mg/kg; in short: as §4
Rattus norvegicus [12] = assay: Mean excretion of potassium in conscious rats at a dose of 3.0 mg/kg given orally; assay type: ADME, organism-based; parameters: dose 3 mg/kg, route oral; conditions: in vivo, po; in short: as §2
Rattus norvegicus [13] = assay: Mean excretion of potassium in conscious rats at a dose of 1.0 mg/kg given orally; assay type: ADME, organism-based; parameters: dose 1 mg/kg, route oral; conditions: in vivo, po; in short: as §2
Rattus norvegicus [14] = assay: Mean excretion of chloride in conscious rats at a dose of 3.0 mg/kg given orally; assay type: ADME, organism-based; parameters: dose 3 mg/kg, route oral; conditions: in vivo, po; in short: as §2
Rattus norvegicus [15] = assay: Mean excretion of Cl- in conscious rats at a dose of 0.3 mg/kg given orally; assay type: ADME, organism-based, Urine; parameters: dose 0.3 mg/kg, route oral; conditions: in vivo, po; in short: as §3
Rattus norvegicus [16] = assay: Mean excretion of chloride in conscious rats at a dose of 30 mg/kg given orally; assay type: ADME, organism-based; parameters: dose 30 mg/kg, route oral; conditions: in vivo, po; in short: as §2
Rattus norvegicus [17] = organism: Rattus norvegicus; assay: […]; assay type: ADME, organism-based, Urine; parameters: dose 1 mg/kg, route oral; conditions: in vivo, po, 1 mg/kg; in short: as §3
Rattus norvegicus [18] = organism: Rattus norvegicus; assay: […]; assay type: ADME, organism-based, Urine; parameters: dose 3 mg/kg, route oral; conditions: in vivo, po, 3 mg/kg; in short: as §4
Rattus norvegicus [19] = assay: Mean excretion of chloride in conscious rats at a dose of 100 mg/kg given orally; assay type: ADME, organism-based; parameters: dose 100 mg/kg, route oral; conditions: in vivo, po; in short: as §2
Rattus norvegicus [20] = assay: Mean excretion of chloride in conscious rats at a dose of 10 mg/kg given orally; assay type: ADME, organism-based; parameters: dose 10 mg/kg, route oral; conditions: in vivo, po; in short: as §2
Rattus norvegicus [21] = assay: Mean excretion of potassium in conscious rats at a dose of 100 mg/kg given orally; assay type: ADME, organism-based; parameters: dose 100 mg/kg, route oral; conditions: in vivo, po; in short: as §2
Rattus norvegicus [22] = assay: Mean excretion of sodium in conscious rats at a dose of 100 mg/kg given orally; assay type: ADME, organism-based; parameters: dose 100 mg/kg, route oral; conditions: in vivo, po; in short: as §4
Rattus norvegicus [23] = assay: Mean excretion of sodium in conscious rats at a dose of 0.3 mg/kg given orally; assay type: ADME, organism-based; parameters: dose 0.3 mg/kg, route oral; conditions: in vivo, po; in short: as §4
[24] = Diuretic activity at 40 mg/kg (screening dose-84.7 umol/kg) in […] in a one stage experiment; T/C = urine vol of treated rats / urine vol of control rats; assay type: functional; in short: as §1
Rattus norvegicus [25] = organism: Rattus norvegicus; assay: […]; assay type: ADME, organism-based, Urine; parameters: dose 10 mg/kg, route oral; conditions: in vivo, po, 10 mg/kg; in short: as §4
Rattus norvegicus [26] = assay: Mean excretion of […] in conscious rats at a dose of 1.0 mg/kg given orally; assay type: ADME, organism-based; parameters: dose 1 mg/kg, route oral; conditions: in vivo, po; in short: as §4
Rattus norvegicus [27] = assay: Mean excretion of sodium in conscious rats at a dose of 30 mg/kg given orally; assay type: ADME, organism-based; parameters: dose 30 mg/kg, route oral; conditions: in vivo, po; in short: as §4
Rattus norvegicus [28] = assay: Mean excretion of potassium in conscious rats at a dose of 0.3 mg/kg given orally; assay type: ADME, organism-based; parameters: dose 0.3 mg/kg, route oral; conditions: in vivo, po; in short: as §2
Canis familiaris [29] = assay: Effect of compound on urinary volume before infusion with 10 mg/kg/hr fose into renal artery of anesthetized dogs; assay type: ADME, organism-based, Canis lupus familiaris, Urine; conditions: dog, in vivo
In short: (§5)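 Anesthetized dogs; drug added to saline pumped at 0.3 mL/min through a needle into one renal artery, contralateral kidney as control. 10 mg/kg per h, with 30-60 min stabilization first. Urine volume and GFR (inulin clearance) taken before and after infusion; means ± SEM in mL/min, N = 5, P < 0.05.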

[30] = Diuretic activity at 40 mg/kg (screening dose-90.5 umol/kg) in […] in a two stage experiment; T/C1.2 = urine vol of treated rats / urine vol of control rats; assay type: functional; in short: as §1
Canis familiaris [31] = assay: Effect of compound on glomerular filtration rate before infusion with 10 mg/kg/hr fose into renal artery of anesthetized dogs; assay type: ADME, organism-based, Canis lupus familiaris; conditions: dog, in vivo; in short: as §5
Canis familiaris [32] = assay: Effect of compound on urinary volume after infusion with 10 mg/kg/hr fose into renal artery of anesthetized dogs; assay type: ADME, organism-based, Canis lupus familiaris, Urine; conditions: dog, in vivo; in short: as §5
Canis familiaris [33] = assay: Effect of compound on glomerular filtration rate after infusion with 10 mg/kg/hr fose into renal artery of anesthetized dogs; assay type: ADME, organism-based, Canis lupus familiaris; conditions: dog, in vivo; in short: as §5
[34] = Diuretic activity at 40 mg/kg (screening dose-90.5 umol/kg) in […] in a one stage experiment; T/C = urine vol of treated rats / urine vol of control rats; assay type: functional; in short: as §1

Compound	Mean excretion of Cl- (Rattus norvegicus [3]) [m equiv]	Mean urine volume (Rattus norvegicus [4]) [mL]	Mean urine volume (Rattus norvegicus [6]) [mL]	Mean excretion of K+ (Rattus norvegicus [7]) [m equiv]	Mean excretion of K+ (Rattus norvegicus [8]) [m equiv]	Mean excretion of Na+ (Rattus norvegicus [9]) [m equiv]	Mean excretion of Na+ (Rattus norvegicus [10]) [m equiv]	Mean urine volume (Rattus norvegicus [11]) [mL]	Mean excretion of K+ (Rattus norvegicus [12]) [m equiv]	Mean excretion of K+ (Rattus norvegicus [13]) [m equiv]	Mean excretion of Cl- (Rattus norvegicus [14]) [m equiv]	Mean excretion of Cl- (Rattus norvegicus [15]) [m equiv]	Mean excretion of Cl- (Rattus norvegicus [16]) [m equiv]	Mean urine volume (Rattus norvegicus [17]) [mL]	Mean urine volume (Rattus norvegicus [18]) [mL]	Mean excretion of Cl- (Rattus norvegicus [19]) [m equiv]	Mean excretion of Cl- (Rattus norvegicus [20]) [m equiv]	Mean excretion of K+ (Rattus norvegicus [21]) [m equiv]	Mean excretion of Na+ (Rattus norvegicus [22]) [m equiv]	Mean excretion of Na+ (Rattus norvegicus [23]) [m equiv]	further results
CN(C)CCc1nnc2n1-c1ccc(Cl)cc1C(c1ccccc1)=NC2																					T/C 1 [1]: 1.66; T/C 1.2 [2]: 3.04
COc1cccc(C(CN(C)C)c2nnc3n2-c2ccc(Cl)cc2C(c2ccccc2)=NC3)c1 (stereo not drawn)	0.72	3.37	12.21	0.17	0.24	1.13	0.79	12.03	0.17	0.21	0.78	0.59	1.99	3.74	4.29	1.8	1.11	0.3	1.76	0.52	T/C 1.2 [5]: 7.31; T/C 1 [24]: 3.18; Mean urine volume (Rattus norvegicus [25]): 5.99 mL; Mean excretion of Na+ (Rattus norvegicus [26]): 0.64 m equiv; Mean excretion of Na+ (Rattus norvegicus [27]): 1.99 m equiv; Mean excretion of K+ (Rattus norvegicus [28]): 0.22 m equiv
CN(C)CC(c1ccccc1)c1nnc2n1-c1ccc(Cl)cc1C(c1ccccc1)=NC2 (stereo not drawn)	0.81	4.15	12	0.22	0.27	1.15	0.82	9.54	0.22	0.25	0.89	0.73	1.72	4.47	5.36	1.26	1.16	0.27	1.51	0.74	Urinary volume (Canis familiaris [29]): 0.2 mL/min; T/C 1.2 [30]: 5.27; GFR (Canis familiaris [31]): 23 mL/min; Urinary volume (Canis familiaris [32]): 0.9 mL/min; Mean urine volume (Rattus norvegicus [25]): 6.7 mL; Mean excretion of Na+ (Rattus norvegicus [26]): 0.81 m equiv; GFR (Canis familiaris [33]): 18 mL/min; Mean excretion of Na+ (Rattus norvegicus [27]): 1.8 m equiv; Mean excretion of K+ (Rattus norvegicus [28]): 0.25 m equiv; T/C 1 [34]: 2.1
